Consider 7 compounds from ChEMBL document CHEMBL1144053, “Six triterpenoid saponins from Mmaesa laxiflora” (J Nat Prod, 1999).

Assay [1] is described as follows: Inhibition of tubulin polymerization at 10 mg/mL by tubulin assembly assay. More on the design: scale not given: the % may be the effect or the level left. The method, boiled down:
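Test compound added to cold (6 °C) tubulin solution; assembly started by shifting the temperature from 6 to 37 °C. Turbidity followed over time, with polymerization rate taken from the slope of the turbidity increase.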

The next assay has as its system A549. Nature of the assay: Cytotoxicity against human A549 cells by MTT assay. It counts as functional, cell-based. The method, boiled down:
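A-549 cells from NCI; standard MTT-based colorimetric cytotoxicity assay.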

The nature of assay [2]: Inhibition of tubulin polymerization at 1 ug/mL by tubulin assembly assay. More on the design: scale not given: the % may be the effect or the level left. Summed up: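 Compound added to cold (6 °C) tubulin solution; assembly started by a temperature shift from 6 to 37 °C. Turbidity followed over time, with polymerization rate taken as the slope of the turbidity increase.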

Active and inactive are the calls of the source. No cut-off for these calls is given here.

In assay [1], `C/C=C(\C)C(=O)O[C@H]1CC(C)(C)C[C@H]2C3=CC[C@@H]4[C@@]5(C)CC[C@H](O[C@@H]6O[C@H](C(=O)O)[C@@H](O)[C@H](O[C@@H]7O[C@H](CO)[C@H](O)[C@H](O)[C@H]7O[C@@H]7O[C@@H](C)[C@H](O)[C@@H](O)[C@H]7O[C@@H]7O[C@@H](C)[C@H](O)[C@@H](O)[C@H]7O)[C@H]6O[C@@H]6O[C@H](CO)[C@H](O)[C@H](O)[C@H]6O)C(C)(C)[C@@H]5CC[C@@]4(C)[C@]3(C)C[C@@H](O)[C@@]12CO` showed an Activity of 41%. Further, the result in the assay with A549 was inactive.
In the case of `C/C=C(\C)C(=O)O[C@H]1CC(C)(C)C[C@H]2C3=CC[C@@H]4[C@@]5(C)CC[C@H](O[C@@H]6O[C@H](C(=O)O)[C@@H](O)[C@H](O[C@@H]7O[C@H](CO)[C@H](O)[C@H](O)[C@H]7O[C@@H]7O[C@@H](C)[C@H](O)[C@@H](O)[C@H]7O[C@@H]7O[C@@H](C)[C@H](O)[C@@H](O)[C@H]7O)[C@H]6O[C@@H]6O[C@H](CO)[C@@H](O)[C@H](O)[C@H]6O)C(C)(C)[C@@H]5CC[C@@]4(C)[C@]3(C)C[C@@H](O)[C@@]12CO`, in assay [1], the Activity turned out to be 41%. The outcome with A549 was inactive.
Take `C/C=C(\C)C(=O)O[C@H]1CC(C)(C)C[C@H]2C3=CC[C@@H]4[C@@]5(C)CC[C@H](O[C@@H]6O[C@H](C(=O)O)[C@@H](O)[C@H](O[C@@H]7O[C@H](CO)[C@H](O)[C@H](O)[C@H]7O[C@@H]7O[C@@H](C)[C@H](O)[C@@H](O)[C@H]7O[C@@H]7O[C@@H](C)[C@H](O)[C@@H](O)[C@H]7O)[C@H]6O[C@@H]6O[C@H](CO)[C@H](O)[C@H](O)[C@H]6O)C(C)(C)[C@@H]5CC[C@@]4(C)[C@]3(C)C[C@@H](OC(C)=O)[C@@]12CO`: the Activity in assay [1] is 41%. Besides, the result in the assay with A549 was inactive.
For `CCC/C=C\C(=O)O[C@H]1CC(C)(C)C[C@H]2C3=CC[C@@H]4[C@@]5(C)CC[C@H](O[C@@H]6O[C@H](C(=O)O)[C@@H](O)[C@H](O[C@@H]7O[C@H](CO)[C@H](O)[C@H](O)[C@H]7O[C@@H]7O[C@@H](C)[C@H](O)[C@@H](O)[C@H]7O[C@@H]7O[C@@H](C)[C@H](O)[C@@H](O)[C@H]7O)[C@H]6O[C@@H]6O[C@H](CO)[C@H](O)[C@H](O)[C@H]6O)C(C)(C)[C@@H]5CC[C@@]4(C)[C@]3(C)C[C@@H](O)[C@@]12CO`, in that order: 41% and “inactive”.
The compound `COc1cc2c(c(OC)c1OC)-c1ccc(OC)c(=O)cc1[C@@H](NC(C)=O)CC2` had an Activity in assay [2] of 50%.
As for `CCC/C=C\C(=O)O[C@H]1CC(C)(C)C[C@H]2C3=CC[C@@H]4[C@@]5(C)CC[C@H](O[C@@H]6O[C@H](C(=O)O)[C@@H](O)[C@H](O[C@@H]7O[C@H](CO)[C@H](O)[C@H](O)[C@H]7O[C@@H]7O[C@@H](C)[C@H](O)[C@@H](O)[C@H]7O[C@@H]7O[C@@H](C)[C@H](O)[C@@H](O)[C@H]7O)[C@H]6O[C@@H]6O[C@H](CO)[C@@H](O)[C@H](O)[C@H]6O)C(C)(C)[C@@H]5CC[C@@]4(C)[C@]3(C)C[C@@H](O)[C@@]12CO`, in assay [1], the Activity came to 41%. The outcome with A549 was inactive.
Taken in the same sequence, the figures for `C/C=C(\C)C(=O)O[C@H]1CC(C)(C)C[C@H]2C3=CC[C@@H]4[C@@]5(C)CC[C@H](O[C@@H]6O[C@H](C(=O)O)[C@@H](O)[C@H](O[C@@H]7O[C@H](CO)[C@H](O)[C@H](O)[C@H]7O[C@@H]7O[C@@H](C)[C@H](O)[C@@H](O)[C@H]7O[C@@H]7O[C@@H](C)[C@H](O)[C@@H](O)[C@H]7O)[C@H]6O[C@@H]6O[C@H](CO)[C@@H](O)[C@H](O)[C@H]6O)C(C)(C)[C@@H]5CC[C@@]4(C)[C@]3(C)C[C@@H](OC(C)=O)[C@@]12CO` were 41% and “inactive”.
